According to ChEMBL document CHEMBL1275377, “Structure-based design, synthesis, and structure-activity relationship studies of HIV-1 protease inhibitors incorporating phenyloxazolidinones” (J Med Chem, 2010):
pEC50, pKi: −log10 of the molar value.

Tests used:
[1] = system: Human immunodeficiency virus 1; test: Antiviral activity against Human immunodeficiency virus 1 clade B isolated from HIV-AIDS patient; format: functional, organism-based
[2] = system: Human immunodeficiency virus 1; test: Antiviral activity against wild type Human immunodeficiency virus 1; format: functional, organism-based
[3] = system: Human immunodeficiency virus 1; test: Antiviral activity against multidrug resistant Human immunodeficiency virus 1 harboring protease M46I, I54V, V82A and L90M mutant; format: functional, organism-based
In short: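 Drug susceptibility assay run by an outside contract lab. Panel: patient-derived wild-type HIV-1 clades A, B and C; MDR1 carrying protease M46I, I54V, V82A, L90M; MDR control MDRC4; and an NL4-3-derived clade B wild-type control (CNDO). The PR/RT regions of these strains were sequenced and deposited.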

[4] = system: Human immunodeficiency virus 1; test: Antiviral activity against Human immunodeficiency virus 1 clade C isolated from HIV-AIDS patient; format: functional, organism-based
[5] = system: Human immunodeficiency virus 1; test: Antiviral activity against multidrug resistant Human immunodeficiency virus 1 MDRC4; format: functional, organism-based
[6] = system: Human immunodeficiency virus 1; test: Antiviral activity against Human immunodeficiency virus 1 clade A isolated from HIV-AIDS patient; format: functional, organism-based
Protease = Protease (Human immunodeficiency virus 1, UniProt Q9YQ12); test: Inhibition of wild type HIV1 protease by FRET
Protease, sequence (Q9YQ12 whole entry): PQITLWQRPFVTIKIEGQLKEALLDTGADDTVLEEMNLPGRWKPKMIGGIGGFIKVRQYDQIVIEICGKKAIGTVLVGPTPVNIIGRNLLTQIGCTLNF

| Compound | pEC50 [1] | pEC50 [2] | pEC50 [3] | pEC50 [4] | pEC50 [5] | pEC50 [6] | pKi (Protease) |
| --- | --- | --- | --- | --- | --- | --- | --- |
| CC(=O)Nc1cccc(N2C[C@@H](C(=O)N[C@@H](Cc3ccccc3)[C@H](O)CN(CC(C)C)S(=O)(=O)c3ccc4c(c3)OCO4)OC2=O)c1 | 8.20 | 7.96 | 7.38 | 7.68 | 7.33 | 8.05 | – |
| CC(C)CN(C[C@@H](O)[C@H](Cc1ccccc1)NC(=O)[C@@H]1CN(c2ccc(F)cc2F)C(=O)O1)S(=O)(=O)c1ccc(N)cc1 | – | – | – | – | – | – | 9.41 |
| CC(C)CN(C[C@@H](O)[C@H](Cc1ccccc1)NC(=O)[C@@H]1CN(c2cccc(F)c2)C(=O)O1)S(=O)(=O)c1ccc(CO)cc1 | – | – | – | – | – | – | 9.50 |
| CC(=O)c1cccc(N2C[C@@H](C(=O)N[C@@H](Cc3ccccc3)[C@H](O)CN(CC(C)C)S(=O)(=O)c3ccc4c(c3)OCO4)OC2=O)c1 | – | – | – | – | – | – | 11.22 |
| CC(C)CN(C[C@@H](O)[C@H](Cc1ccccc1)NC(=O)[C@@H]1CN(c2cccc(OC(F)(F)F)c2)C(=O)O1)S(=O)(=O)c1ccc2ncsc2c1 | 7.90 | 7.66 | 6.98 | 7.24 | 6.96 | 7.49 | – |
| CC(=O)c1cccc(N2C[C@@H](C(=O)N[C@@H](Cc3ccccc3)[C@H](O)CN(CC(C)C)S(=O)(=O)c3ccc(CO)cc3)OC2=O)c1 | – | – | – | – | – | – | 9.63 |
| CC(C)CN(C[C@@H](O)[C@H](Cc1ccccc1)NC(=O)[C@@H]1CN(c2ccc(F)cc2F)C(=O)O1)S(=O)(=O)c1ccc(CO)cc1 | – | – | – | – | – | – | 9.67 |
| CC(C)CN(C[C@@H](O)[C@H](Cc1ccccc1)NC(=O)[C@@H]1CN(c2cccc([N+](=O)[O-])c2)C(=O)O1)S(=O)(=O)c1ccc2ncsc2c1 | 8.24 | 8.14 | 7.47 | 7.79 | 7.42 | 7.94 | – |
| CC(C)CN(C[C@@H](O)[C@H](Cc1ccccc1)NC(=O)[C@@H]1CN(c2ccccc2)C(=O)O1)S(=O)(=O)c1ccc2ncsc2c1 | 7.85 | 7.67 | 6.95 | 7.39 | 6.91 | 7.53 | – |
| CC(=O)Nc1cccc(N2C[C@@H](C(=O)N[C@@H](Cc3ccccc3)[C@H](O)CN(CC(C)C)S(=O)(=O)c3ccc4ncsc4c3)OC2=O)c1 | 8.11 | 8.24 | 7.60 | 8.02 | 7.53 | 8.00 | – |
| COc1ccc(S(=O)(=O)N(CC(C)C)C[C@@H](O)[C@H](Cc2ccccc2)NC(=O)[C@@H]2CN(c3cccc(S(C)(=O)=O)c3)C(=O)O2)cc1 | 8.33 | 8.26 | 7.84 | 8.02 | 7.73 | 8.14 | – |
| CC(C)CN(C[C@@H](O)[C@H](Cc1ccccc1)NC(=O)[C@@H]1CN(c2cccc(S(C)(=O)=O)c2)C(=O)O1)S(=O)(=O)c1ccc2ncsc2c1 | 8.46 | 8.30 | 8.03 | 8.24 | 7.98 | 8.39 | – |
| CC(C)CN(C[C@@H](O)[C@H](Cc1ccccc1)NC(=O)[C@@H]1CN(c2ccccc2)C(=O)O1)S(=O)(=O)c1ccc(N)cc1 | – | – | – | – | – | – | 9.28 |
| CC(C)CN(C[C@@H](O)[C@H](Cc1ccccc1)NC(=O)[C@@H]1CN(c2cccc(N)c2)C(=O)O1)S(=O)(=O)c1ccc2ncsc2c1 | 8.89 | 8.77 | 7.92 | 8.60 | 7.84 | 8.59 | – |
| CC(C)CN(C[C@@H](O)[C@H](Cc1ccccc1)NC(=O)[C@@H]1CN(c2ccc(F)cc2)C(=O)O1)S(=O)(=O)c1ccc(N)cc1 | – | – | – | – | – | – | 9.35 |
| COc1ccc(S(=O)(=O)N(CC(C)C)C[C@@H](O)[C@H](Cc2ccccc2)NC(=O)[C@@H]2CN(c3cccc(N)c3)C(=O)O2)cc1 | 8.52 | 8.40 | 7.72 | 8.03 | 7.44 | 8.07 | – |
| CC(C)CN(C[C@@H](O)[C@H](Cc1ccccc1)NC(=O)[C@@H]1CN(c2cccc(C(F)(F)F)c2)C(=O)O1)S(=O)(=O)c1ccc2ncsc2c1 | 8.00 | 7.87 | 7.24 | 7.49 | 7.27 | 7.79 | – |
| CC(C)CN(C[C@@H](O)[C@H](Cc1ccccc1)NC(=O)[C@@H]1CN(c2cccc(N)c2)C(=O)O1)S(=O)(=O)c1ccc2c(c1)OCO2 | 8.55 | 8.15 | 7.55 | 7.91 | 7.45 | 8.21 | – |
| CC(C)CN(C[C@@H](O)[C@H](Cc1ccccc1)NC(=O)O[C@H]1CO[C@H]2OCC[C@H]21)S(=O)(=O)c1ccc(N)cc1 | 9.40 | 9.40 | 9.30 | 9.40 | – | 9.22 | – |
| CC(=O)c1cccc(N2C[C@@H](C(=O)N[C@@H](Cc3ccccc3)[C@H](O)CN(CC(C)C)S(=O)(=O)c3ccc4ncsc4c3)OC2=O)c1 | 8.38 | 8.19 | 7.49 | 8.00 | 7.46 | 8.01 | – |
| CC(C)CN(C[C@@H](O)[C@H](Cc1ccccc1)NC(=O)[C@@H]1CN(c2ccc(F)c(F)c2)C(=O)O1)S(=O)(=O)c1ccc(CO)cc1 | – | – | – | – | – | – | 9.48 |
| CC(C)CN(C[C@@H](O)[C@H](Cc1ccccc1)NC(=O)[C@@H]1CN(c2ccccc2)C(=O)O1)S(=O)(=O)c1ccc(CO)cc1 | – | – | – | – | – | – | 9.60 |
| COC(=O)Nc1cccc(N2C[C@@H](C(=O)N[C@@H](Cc3ccccc3)[C@H](O)CN(CC(C)C)S(=O)(=O)c3ccc4ncsc4c3)OC2=O)c1 | 8.80 | 8.92 | 7.97 | 8.52 | 7.89 | 8.62 | – |
| COc1ccc(S(=O)(=O)N(CC(C)C)C[C@@H](O)[C@H](Cc2ccccc2)NC(=O)[C@@H]2CN(c3ccccc3)C(=O)O2)cc1 | – | – | – | – | – | – | 10.00 |
| CC(C)CN(C[C@@H](O)[C@H](Cc1ccccc1)NC(=O)[C@@H]1CN(c2ccc(F)cc2F)C(=O)O1)S(=O)(=O)c1ccc2c(c1)OCO2 | – | – | – | – | – | – | 9.46 |
| CC(C)CN(C[C@@H](O)[C@H](Cc1ccccc1)NC(=O)[C@@H]1CN(c2cccc(S(C)(=O)=O)c2)C(=O)O1)S(=O)(=O)c1ccc2c(c1)OCO2 | 8.46 | 8.40 | 7.87 | 8.12 | 7.92 | 8.11 | – |
| CC(=O)c1ccc(N2C[C@@H](C(=O)N[C@@H](Cc3ccccc3)[C@H](O)CN(CC(C)C)S(=O)(=O)c3ccc(CO)cc3)OC2=O)cc1 | – | – | – | – | – | – | 9.50 |
